Legend:
Cytochrome P450 2C9 = Cytochrome P450 2C9 (Homo sapiens, UniProt P11712); experiment: Inhibition of CYP2C9 (unknown origin); assay type: ADME
Method in brief: (§1)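 Inhibition of CYP1A2, 2D6, 2C9 and 3A4 reported as IC50, or as percent inhibition at 3 µM.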

Rattus norvegicus [1] = experiment: Toxicity in Crl:CD(SD) rat at 5 to 15 mg/kg/day, po daily via gavage for 14 days measured on day 15 post last dose; assay type: organism-based; details: in vivo, 336 h
Cytochrome P450 3A4 = Cytochrome P450 3A4 (Homo sapiens, UniProt P08684); experiment: Inhibition of CYP3A4 (unknown origin); assay type: ADME; method in brief: as §1
Sequence of Cytochrome P450 3A4 (P08684 whole entry): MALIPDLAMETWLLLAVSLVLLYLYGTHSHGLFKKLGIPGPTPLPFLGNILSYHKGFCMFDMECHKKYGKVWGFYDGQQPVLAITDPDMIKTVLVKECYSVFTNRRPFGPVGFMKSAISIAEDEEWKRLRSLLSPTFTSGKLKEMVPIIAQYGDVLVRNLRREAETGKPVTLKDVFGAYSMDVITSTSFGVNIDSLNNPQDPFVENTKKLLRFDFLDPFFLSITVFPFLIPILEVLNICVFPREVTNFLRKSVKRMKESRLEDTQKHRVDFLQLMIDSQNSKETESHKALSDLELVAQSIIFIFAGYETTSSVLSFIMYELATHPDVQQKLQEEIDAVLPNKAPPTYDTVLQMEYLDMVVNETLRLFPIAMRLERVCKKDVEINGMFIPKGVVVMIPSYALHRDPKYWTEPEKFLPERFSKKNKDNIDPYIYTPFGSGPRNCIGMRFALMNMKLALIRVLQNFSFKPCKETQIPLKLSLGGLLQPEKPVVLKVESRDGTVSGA

Rattus norvegicus [2] = experiment: Toxicity in Crl:CD(SD) rat at 15 mg/kg/day, po daily via gavage for 14 days; assay type: organism-based; details: in vivo, 336 h
[3] = Intrinsic clearance in human liver microsomes; assay type: ADME, microsome; details: read-out: CLH
[4] = Permeability from basolateral to apical side in MDCK cells harboring MDR1; assay type: ADME, cell-based, Canis lupus familiaris; details: dog, read-out: permeability
Method in brief: (§2)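 Bidirectional permeability across MDR1-transfected MDCK monolayers, apical-to-basolateral and basolateral-to-apical; Papp reported in 10^-6 cm/s.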

[5] = Lipophilicity, log D of the compound by shake flask method; assay type: physicochemical; details: octanol/water
Method in brief: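 LogD measured by the shake-flask method.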

Rattus norvegicus [6] = experiment: Toxicity in Crl:CD(SD) rat assessed as decrease in WBC at 50 mg/kg/day, po daily via gavage for 14 days measured on day 15 post last dose relative to control; assay type: organism-based; design: scale not given: the % may be the effect or the level left; details: in vivo, 336 h
[7] = Total plasma concentration in Crl:CD(SD) rat at 15 mg/kg/day, po daily via gavage for 14 days measured on day 14 post last dose up to 24 hrs; assay type: ADME, organism-based; details: in vivo
Rattus norvegicus [8] = experiment: Toxicity in Crl:CD(SD) rat assessed as discolored/mottled liver at 50 mg/kg/day, po daily via gavage for 14 days measured on day 15 post last dose; assay type: organism-based; details: in vivo, 336 h
Method in brief: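 Male rats, 5 per group, given vehicle or compound at 50 mg/kg/day by oral gavage for 14 days. Mortality, clinical signs and hematology monitored throughout. Necropsy on day 15 with microscopy of bone marrow, ileum, duodenum, jejunum and liver. Toxicokinetics at 1, 3, 6 and 24 h post-dose on day 14.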

Rattus norvegicus [9] = experiment: Toxicity in Crl:CD(SD) rat assessed as decrease in hematocrit and hemoglobin level at 50 mg/kg/day, po daily via gavage for 14 days measured on day 15 post last dose relative to control; assay type: organism-based; design: scale not given: the % may be the effect or the level left; details: in vivo, 336 h
Rattus norvegicus [10] = experiment: Toxicity in Crl:CD(SD) rat assessed as decrease in lymphocytes at 50 mg/kg/day, po daily via gavage for 14 days measured on day 15 post last dose relative to control; assay type: organism-based; design: scale not given: the % may be the effect or the level left; details: in vivo, 336 h
Rattus norvegicus [11] = experiment: Reduction in LDL cholesterol level in Crl:CD(SD) rat at 50 mg/kg/day, po daily via gavage for 14 days measured on day 15 post last dose relative to control; assay type: functional; design: scale not given: the % may be the effect or the level left
Rattus norvegicus [12] = experiment: Toxicity in Crl:CD(SD) rat assessed as decrease in total T cells at 50 mg/kg/day, po daily via gavage for 14 days measured on day 15 post last dose relative to control; assay type: organism-based; design: scale not given: the % may be the effect or the level left; details: in vivo, 336 h
Rattus norvegicus [13] = experiment: Toxicity in Crl:CD(SD) rat assessed as decrease in total erythroid cells at 50 mg/kg/day, po daily via gavage for 14 days measured on day 15 post last dose relative to control; assay type: organism-based; design: scale not given: the % may be the effect or the level left; details: in vivo, 336 h
80S Ribosome [14] = experiment: Binding affinity of [3H]PF-06446846 to human 80S ribosome
[15] = Permeability from apical to basolateral side in MDCK cells harboring MDR1; assay type: ADME, cell-based, Canis lupus familiaris; details: dog, read-out: permeability; method in brief: as §2
Cytochrome P450 1A2 = target: T1, Cytochrome P450 1A2 (Homo sapiens, UniProt P05177); experiment: Inhibition of CYP1A2 (unknown origin); assay type: ADME; method in brief: as §1
T1 sequence (P05177 whole entry): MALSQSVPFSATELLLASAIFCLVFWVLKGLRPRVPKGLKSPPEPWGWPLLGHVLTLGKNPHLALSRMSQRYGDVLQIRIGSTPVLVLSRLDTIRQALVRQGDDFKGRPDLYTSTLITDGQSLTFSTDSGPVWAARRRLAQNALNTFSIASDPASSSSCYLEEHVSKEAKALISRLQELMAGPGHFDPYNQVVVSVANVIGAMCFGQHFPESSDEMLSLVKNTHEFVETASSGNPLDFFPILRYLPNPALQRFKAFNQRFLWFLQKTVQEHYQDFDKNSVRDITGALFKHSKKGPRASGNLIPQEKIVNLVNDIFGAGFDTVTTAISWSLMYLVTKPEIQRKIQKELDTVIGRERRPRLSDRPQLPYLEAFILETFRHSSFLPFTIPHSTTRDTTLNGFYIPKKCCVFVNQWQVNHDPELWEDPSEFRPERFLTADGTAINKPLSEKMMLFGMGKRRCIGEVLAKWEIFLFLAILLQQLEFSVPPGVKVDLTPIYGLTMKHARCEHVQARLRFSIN

80S Ribosome [16] = experiment: Binding affinity to 80S ribosome in human HuH7 cells harboring pCMV-truncated human PCSK9 (1 to 152 residues)-proLuc assessed as inhibition of PCSK9 mRNA translation after overnight incubation by luciferase reporter gene assay; assay type: cell-based; details: huh-7
Method in brief: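 Huh7 cells stably carry human PCSK9 prodomain (aa 1-152) fused to firefly luciferase (aa 2-550) in pcDNA3.1, kept under 900 µg/mL Geneticin. Plated 10,000/well in phenol red-free DMEM/10% FBS and left 4 h, then compound added (top final 20 µM, 0.5% DMSO). Incubated overnight at 37 °C, luminescence read with SteadyGlo.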

Rattus norvegicus [17] = experiment: Toxicity in Crl:CD(SD) rat assessed as decrease in B cells at 50 mg/kg/day, po daily via gavage for 14 days measured on day 15 post last dose relative to control; assay type: organism-based; design: scale not given: the % may be the effect or the level left; details: in vivo, 336 h
Rattus norvegicus [18] = experiment: Toxicity in Crl:CD(SD) rat assessed as decrease in eosinophils at 50 mg/kg/day, po daily via gavage for 14 days measured on day 15 post last dose relative to control; assay type: organism-based; design: scale not given: the % may be the effect or the level left; details: in vivo, 336 h
Bone marrow cell = experiment: Cytotoxicity against rat bone marrow cells assessed as reduction in cell viability after 72 hrs by CellTiter-Glo assay; assay type: cell-based
Rattus norvegicus [19] = experiment: Toxicity in Crl:CD(SD) rat assessed as decrease in monocytes at 50 mg/kg/day, po daily via gavage for 14 days measured on day 15 post last dose relative to control; assay type: organism-based; design: scale not given: the % may be the effect or the level left; details: in vivo, 336 h
[20] = Cytotoxicity against human CD34-positive hematopoietic progenitor cells assessed as reduction in cell viability after 72 hrs by CellTiter-Glo assay; assay type: cell-based
Rattus norvegicus [21] = experiment: Toxicity in Crl:CD(SD) rat assessed as decrease in absolute maturing erythroid cells at 50 mg/kg/day, po daily via gavage for 14 days measured on day 15 post last dose relative to control; assay type: organism-based; design: scale not given: the % may be the effect or the level left; details: in vivo, 336 h
Rattus norvegicus [22] = experiment: Toxicity in Crl:CD(SD) rat assessed as decrease in basophils at 50 mg/kg/day, po daily via gavage for 14 days measured on day 15 post last dose relative to control; assay type: organism-based; design: scale not given: the % may be the effect or the level left; details: in vivo, 336 h
[23] = Apparent permeability in RRCK cells; assay type: ADME, cell-based, Canis lupus familiaris, MDCKII-LE; details: dog, MDCK
Method in brief: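 Passive permeability measured in RRCK cells, a modified Madin-Darby canine kidney line; Papp reported in 10^-6 cm/s.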

Cytochrome P450 2D6 = Cytochrome P450 2D6 (Homo sapiens, UniProt P10635); experiment: Inhibition of CYP2D6 (unknown origin); assay type: ADME; method in brief: as §1
Sequence of Cytochrome P450 2D6 (P10635 whole entry): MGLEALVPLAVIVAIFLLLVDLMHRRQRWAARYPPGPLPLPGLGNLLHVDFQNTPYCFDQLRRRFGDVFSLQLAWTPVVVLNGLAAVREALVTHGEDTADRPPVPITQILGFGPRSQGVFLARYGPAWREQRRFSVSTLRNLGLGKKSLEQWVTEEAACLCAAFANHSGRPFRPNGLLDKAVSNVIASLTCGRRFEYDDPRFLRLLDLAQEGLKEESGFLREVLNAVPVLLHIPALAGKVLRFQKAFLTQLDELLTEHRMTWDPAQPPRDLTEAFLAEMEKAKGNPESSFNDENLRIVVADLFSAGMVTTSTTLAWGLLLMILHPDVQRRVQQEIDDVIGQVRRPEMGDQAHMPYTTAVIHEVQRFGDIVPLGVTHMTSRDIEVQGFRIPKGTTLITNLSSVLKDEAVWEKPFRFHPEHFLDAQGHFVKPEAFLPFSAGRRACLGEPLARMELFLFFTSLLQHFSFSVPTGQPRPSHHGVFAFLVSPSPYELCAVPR

Rattus norvegicus [24] = experiment: Toxicity in Crl:CD(SD) rat assessed as decrease in total nucleated cell count at 50 mg/kg/day, po daily via gavage for 14 days measured on day 15 post last dose relative to control; assay type: organism-based; design: scale not given: the % may be the effect or the level left; details: in vivo, 336 h

Sequence of Cytochrome P450 2C9 (P11712 whole entry): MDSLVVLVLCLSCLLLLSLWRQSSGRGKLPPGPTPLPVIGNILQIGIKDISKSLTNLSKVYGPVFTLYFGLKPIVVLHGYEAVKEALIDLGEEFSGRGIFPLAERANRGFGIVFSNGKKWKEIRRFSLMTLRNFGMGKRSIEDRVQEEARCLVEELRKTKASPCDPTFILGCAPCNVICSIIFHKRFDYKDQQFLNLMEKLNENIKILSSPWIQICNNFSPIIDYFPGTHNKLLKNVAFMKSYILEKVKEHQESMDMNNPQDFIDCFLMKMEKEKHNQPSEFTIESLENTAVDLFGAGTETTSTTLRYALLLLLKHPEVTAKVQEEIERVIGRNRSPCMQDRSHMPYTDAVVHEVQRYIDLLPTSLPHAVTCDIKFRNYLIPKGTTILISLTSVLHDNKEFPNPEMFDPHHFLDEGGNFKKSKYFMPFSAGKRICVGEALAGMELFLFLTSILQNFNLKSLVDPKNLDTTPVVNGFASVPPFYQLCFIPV

O=C(c1ccc(-n2nnc3cccnc32)cc1)N(c1ncccc1Cl)[C@@H]1CCCNC1
IC50 (Cytochrome P450 2C9): > 30 µM
Activity (Rattus norvegicus [1]): Non-Toxic
IC50 (Cytochrome P450 3A4): > 30 µM
NOAEL (Rattus norvegicus [2]): 478 nM
microsomal CLint [3]: 9.7 µL/min/mg
Papp B→A [4]: 20.6 ×10⁻⁶ cm/s
logD [5]: 0.8
Activity (Rattus norvegicus [6]): 52%
concentration [7]: 2420 nM
Activity (Rattus norvegicus [8]): Toxic
Activity (Rattus norvegicus [9]): 9 to 10%
Activity (Rattus norvegicus [10]): 54%
Activity (Rattus norvegicus [11]): 58%
Activity (Rattus norvegicus [12]): 54%
Activity (Rattus norvegicus [13]): 46%
Ki (80S Ribosome [14]): 7 µM
Papp A→B [15]: 1.5 ×10⁻⁶ cm/s
IC50 (Cytochrome P450 1A2): > 30 µM
IC50 (80S Ribosome [16]): 380 nM
Activity (Rattus norvegicus [17]): 58%
Activity (Rattus norvegicus [18]): 54%
IC50 (Bone marrow cell): 1200 to 2900 nM
Activity (Rattus norvegicus [19]): 63%
IC50 [20]: 2700 nM
Activity (Rattus norvegicus [21]): 48%
Activity (Rattus norvegicus [22]): 100%
Papp [23]: 15 ×10⁻⁶ cm/s
IC50 (Cytochrome P450 2D6): > 30 µM
Activity (Rattus norvegicus [24]): 30%

— ChEMBL document CHEMBL4118248, “Small Molecule Proprotein Convertase Subtilisin/Kexin Type 9 (PCSK9) Inhibitors: Hit to Lead Optimization of Systemic Agents” (J Med Chem, 2018)
